Two compounds from ChEMBL document CHEMBL1275525, “Activity of hydroxyurea against Leishmania mexicana” (2008) can be followed below.

In brackets after ≈: the same amount, converted by molar mass. Activity calls are given as the source filed them. The calls are words filed in the database; no cut-off is given here.

The subject of experiment [1] is Leishmania mexicana. As to the kind of experiment: Antileishmanial activity against Leishmania mexicana MNYC/BZ/62/M379 promastigotes at 10 ug/ml after 48 hrs by hemocytometer. The class given is functional, organism-based.
Experiment [2] deals with Leishmania mexicana. As to the kind of experiment: Antileishmanial activity against Leishmania mexicana MHOM/MX/00/Tab3 promastigotes at 10 ug/ml after 48 hrs by hemocytometer. The class given is functional, organism-based.
Experiment [3] concerns Leishmania mexicana. The experiment in a line: Antileishmanial activity against Leishmania mexicana MNYC/BZ/62/M379 promastigotes at 100 ug/ml after 48 hrs by hemocytometer. The class given is functional, organism-based.
Experiment [4] concerns Leishmania mexicana. As to the kind of experiment: Antileishmanial activity against Leishmania mexicana MHOM/MX/00/Tab3 promastigotes at 100 ug/ml after 48 hrs by hemocytometer. It counts as functional, organism-based.
The subject of experiment [5] is Leishmania mexicana. The experiment in a line: Antileishmanial activity against Leishmania mexicana MNYC/BZ/62/M379 promastigotes assessed as survival rate after 6 days by hemocytometer. It counts as functional. The procedure, abridged:
(§1)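 Promastigotes were grown cell-free at 26°C in DMEM with 10% heat-inactivated FCS, with drug at 0.01–100 µg/ml. Parasite density was counted by hemacytometer every other day, and the value was taken on day 6. Data were recorded in triplicate, and experiments were run four times.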

Experiment [6] relates to Leishmania mexicana. The experiment in a line: Antileishmanial activity against Leishmania mexicana MHOM/MX/00/Tab3 promastigotes assessed as survival rate after 6 days by hemocytometer. The class given is functional. The procedure, abridged: as §1
The subject of experiment [7] is Leishmania mexicana. As to the kind of experiment: Antileishmanial activity against Leishmania mexicana MNYC/BZ/62/M379 promastigotes measured on day 6 by hemocytometer. It counts as functional. The note with it: MNYC/BZ/62/M379, 144 h, read-out: ED50 (the source's name). A digest of the protocol: (§2)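 Promastigotes were cultured cell-free at 26°C in DMEM with 10% heat-inactivated FCS, with hydroxyurea at 0.01-100 µg/ml. Density was counted by hemacytometer every other day, and inhibition versus untreated control was taken on day 6 of culture.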

The subject of experiment [8] is Leishmania mexicana. As to the kind of experiment: Antileishmanial activity against Leishmania mexicana MHOM/MX/00/Tab3 promastigotes measured on day 6 by hemocytometer. The note with it: MHOM/MX/00/Tab3, 144 h, read-out: ED50 (the source's name). It counts as functional. The procedure, abridged:
as §2

Experiment [9] relates to Leishmania mexicana. As to the kind of experiment: Antileishmanial activity against Leishmania mexicana MHOM/MX/00/Tab3 infected in BALB/c mouse macrophage assessed as growth inhibition at 1 ug/ml after 6 days by hemocytometer. It counts as functional. A digest of the protocol: (§3)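 Resident peritoneal macrophages from male BALB/c mice were plated at 10^6 cells/ml and incubated for 24 h at 32°C in 5% CO2. Adherent cells were infected with 10^7 mid-log amastigote-like forms for 48 h at 32°C, then washed. Drug was applied for 6 days at 32°C, then replaced with drug-free medium and shifted to 26°C. Released promastigotes were counted by hemacytometer 6 days later, in triplicate. Inhibition = 100×(Tc−Tp)/Tc versus untreated.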

The test system of experiment [10] is Leishmania mexicana. The experiment in a line: Antileishmanial activity against Leishmania mexicana MHOM/MX/00/Tab3 infected in BALB/c mouse macrophage assessed as growth inhibition at 10 ug/ml after 6 days by hemocytometer. It counts as functional. The procedure, abridged: as §3
The test system of experiment [11] is Leishmania mexicana. As to the kind of experiment: Antileishmanial activity against Leishmania mexicana MHOM/MX/00/Tab3 infected in BALB/c mouse macrophage assessed as growth inhibition at 100 ug/ml after 6 days by hemocytometer. The class given is functional. The note with it: MHOM/MX/00/Tab3, 144 h. A digest of the protocol: (§4)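 Peritoneal resident macrophages from male BALB/c mice (20-25 g) were pooled, washed, plated at 10^6 cells/ml, and left to adhere for 24 h at 32°C in 5% CO2. Adherent cells were infected with 10^7 mid-log amastigote-like forms for 48 h, then washed. Drug was given at 0.01-100 µg/ml for 3, 6, 9 or 12 days at 32°C. After removal, plates moved to 26°C; released promastigotes were hemacytometer-counted 6 days later. Inhibition = 100 x (Tc − Tp)/Tc; triplicate.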

Experiment [12] concerns Leishmania mexicana. The experiment in a line: Antileishmanial activity against Leishmania mexicana MNYC/BZ/62/M379 infected in BALB/c mouse macrophage assessed as growth inhibition at 1 ug/ml after 6 days by hemocytometer. The class given is functional. A digest of the protocol: as §3
Experiment [13] has as its system Leishmania mexicana. As to the kind of experiment: Antileishmanial activity against Leishmania mexicana MNYC/BZ/62/M379 infected in BALB/c mouse macrophage assessed as growth inhibition at 10 ug/ml after 6 days by hemocytometer. The class given is functional. The procedure, abridged:
as §3

Experiment [14] deals with Leishmania mexicana. As to the kind of experiment: Antileishmanial activity against Leishmania mexicana MNYC/BZ/62/M379 infected in BALB/c mouse macrophage assessed as growth inhibition at 100 ug/ml after 6 days by hemocytometer. The note with it: MNYC/BZ/62/M379, 144 h. It counts as functional. The procedure, abridged: as §4
The subject of experiment [15] is Leishmania mexicana. As to the kind of experiment: Antileishmanial activity against Leishmania mexicana MHOM/MX/00/Tab3 infected in BALB/c mouse macrophage measured on day 6 by hemocytometer. It counts as functional. The note with it: MHOM/MX/00/Tab3, 144 h, read-out: ED50 (the source's name). A digest of the protocol:
as §4

For experiment [16], the system named is Leishmania mexicana. The experiment in a line: Antileishmanial activity against Leishmania mexicana MNYC/BZ/62/M379 infected in BALB/c mouse macrophage measured on day 6 by hemocytometer. It counts as functional. The note with it: MNYC/BZ/62/M379, 144 h, read-out: ED50 (the source's name). The procedure, abridged: as §4
The test system of experiment [17] is Leishmania mexicana. The experiment in a line: Cell cycle arrest in Leishmania mexicana assessed as accumulation at G2/M phase at 10 ug/ml after 48 hrs by fluorescence-activated cell sorter. It counts as functional, organism-based. A digest of the protocol:
(§5)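 Mid-log promastigotes were exposed 48 h at 26°C to 1, 10 or 100 µg/ml, washed in PBS with 0.02 M EDTA, and fixed in cold methanol for 24 h. They were then stained 20 min at 25°C with RNase I (50 µg/ml) and PI (25 µg/ml), kept on ice, and analysed by FACS for DNA content.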

Experiment [18] concerns Leishmania mexicana. As to the kind of experiment: Cell cycle arrest in Leishmania mexicana assessed as accumulation at G2/M phase at 100 ug/ml after 48 hrs by fluorescence-activated cell sorter. It counts as functional, organism-based. A digest of the protocol:
as §5

Experiment [19] has as its system Leishmania mexicana. The experiment in a line: Cell cycle arrest in Leishmania mexicana assessed as accumulation at G2/M phase at 1 ug/ml after 48 hrs by fluorescence-activated cell sorter. The class given is functional, organism-based. The procedure, abridged: as §5
Experiment [20] deals with Leishmania mexicana. As to the kind of experiment: Antileishmanial activity against Leishmania mexicana infected in BALB/c mouse macrophage assessed as growth inhibition at 0.01 ug/ml after 3 days by hemocytometer. It counts as functional. The note with it: 72 h. The procedure, abridged: as §4
The test system of experiment [21] is Leishmania mexicana. As to the kind of experiment: Antileishmanial activity against Leishmania mexicana infected in BALB/c mouse macrophage assessed as growth inhibition at 0.01 ug/ml after 12 days by hemocytometer. The class given is functional. The note with it: 288 h. The procedure, abridged:
as §4

The test system of experiment [22] is Leishmania mexicana. The experiment in a line: Antileishmanial activity against Leishmania mexicana infected in BALB/c mouse macrophage assessed as growth inhibition at 0.1 ug/ml after 3 days by hemocytometer. The class given is functional. The following applies: 72 h. A digest of the protocol: as §4
Experiment [23] deals with Leishmania mexicana. As to the kind of experiment: Antileishmanial activity against Leishmania mexicana infected in BALB/c mouse macrophage assessed as growth inhibition at 0.1 ug/ml after 12 days by hemocytometer. The class given is functional. The following applies: 288 h. A digest of the protocol: as §4
The test system of experiment [24] is Leishmania mexicana. As to the kind of experiment: Antileishmanial activity against Leishmania mexicana infected in BALB/c mouse macrophage assessed as growth inhibition at 1 ug/ml after 3 days by hemocytometer. The class given is functional. The note with it: 72 h. A digest of the protocol: as §4
Experiment [25] deals with Leishmania mexicana. The experiment in a line: Antileishmanial activity against Leishmania mexicana infected in BALB/c mouse macrophage assessed as growth inhibition at 1 ug/ml after 12 days by hemocytometer. It counts as functional. The following applies: 288 h. The procedure, abridged:
as §4

Experiment [26] has as its system Leishmania mexicana. As to the kind of experiment: Antileishmanial activity against Leishmania mexicana infected in BALB/c mouse macrophage assessed as growth inhibition at 10 ug/ml after 3 days by hemocytometer. The note with it: 72 h. The class given is functional. A digest of the protocol: as §4
Experiment [27] has as its system Leishmania mexicana. As to the kind of experiment: Antileishmanial activity against Leishmania mexicana infected in BALB/c mouse macrophage assessed as growth inhibition at 10 ug/ml after 12 days by hemocytometer. The note with it: 288 h. It counts as functional. A digest of the protocol: as §4
The test system of experiment [28] is Leishmania mexicana. The experiment in a line: Antileishmanial activity against Leishmania mexicana infected in BALB/c mouse macrophage assessed as growth inhibition at 100 ug/ml after 3 days by hemocytometer. The class given is functional, organism-based. A digest of the protocol:
as §4

The test system of experiment [29] is Leishmania mexicana. As to the kind of experiment: Antileishmanial activity against Leishmania mexicana promastigotes assessed as parasite burden at 1 ug/ml after 8 days by hemacytometer.
In experiment [30] the test system is Leishmania mexicana. The experiment in a line: Antileishmanial activity against Leishmania mexicana promastigotes assessed as parasite burden at 10 ug/ml after 8 days by hemacytometer.
The subject of experiment [31] is Leishmania mexicana. The experiment in a line: Antileishmanial activity against Leishmania mexicana promastigotes assessed as parasite burden at 100 ug/ml after 8 days by hemacytometer.
In experiment [32] the test system is Leishmania mexicana. As to the kind of experiment: Antileishmanial activity against Leishmania mexicana MHOM/MX/00/Tab3 infected in BALB/c mouse macrophage assessed as growth inhibition at 25 ug/ml after 6 days by hemocytometer. The class given is functional, organism-based.
Experiment [33] deals with Leishmania mexicana. As to the kind of experiment: Antileishmanial activity against Leishmania mexicana MNYC/BZ/62/M379 infected in BALB/c mouse macrophage assessed as growth inhibition at 25 ug/ml after 6 days by hemocytometer. It counts as functional, organism-based.

As for `NC(=O)NO` [HYDROXYUREA], the result with Leishmania mexicana [1], with Leishmania mexicana [2], in the experiment on Leishmania mexicana [3], with Leishmania mexicana [4], in the experiment on Leishmania mexicana [17] and with Leishmania mexicana [18] was Active. Besides, the Survival with Leishmania mexicana [5] was 11.6%; in the experiment with Leishmania mexicana [6], 3.1%. In addition, the EC50 came to 0.05 µg/mL (≈ 0.657 µM) with Leishmania mexicana [7], 0.05 µg/mL (≈ 0.657 µM) with Leishmania mexicana [8], 0.015 µg/mL (≈ 0.197 µM) with Leishmania mexicana [15] and 0.015 µg/mL (≈ 0.197 µM) in the experiment on Leishmania mexicana [16]. For the same compound, the inhibition at 1 µg/mL in the experiment with Leishmania mexicana [9] (MHOM/MX/00/Tab3, 144 h) is 96%; in the experiment with Leishmania mexicana [12] (MNYC/BZ/62/M379, 144 h), 94%; in the experiment with Leishmania mexicana [24], 87%; in the experiment on Leishmania mexicana [25], 94%. Besides, the inhibition at 10 µg/mL in the experiment with Leishmania mexicana [10] (MHOM/MX/00/Tab3, 144 h) was found to be 100%; with Leishmania mexicana [13] (MNYC/BZ/62/M379, 144 h) it was 100%; in the experiment with Leishmania mexicana [26] it was 93%; in the experiment on Leishmania mexicana [27], 98%. For the same compound, the inhibition at 100 µg/mL in the experiment with Leishmania mexicana [11] and in the experiment with Leishmania mexicana [14] was 100% each time. Also, the outcome in the experiment on Leishmania mexicana [19] was inactive. Moreover, the inhibition at 0.01 µg/mL with Leishmania mexicana [20] was determined as 44%; with Leishmania mexicana [21], 67%. Further, the figures for the inhibition at 0.1 µg/mL in the experiment with Leishmania mexicana [22] and in the experiment on Leishmania mexicana [23] were 72% and 85%, respectively. The inhibition result in the experiment on Leishmania mexicana [28] is “Active”. Further, the Activity in the experiment with Leishmania mexicana [29] came to 8.5 ×10⁶ /ml; in the experiment on Leishmania mexicana [30] it was 4.3 ×10⁶ /ml; in the experiment on Leishmania mexicana [31], 0 mL⁻¹.

As to MEGLUMINE ANTIMONATE, the inhibition in the experiment with Leishmania mexicana [9] stood at 32%; in the experiment on Leishmania mexicana [10] it was 54%; with Leishmania mexicana [32], 77%; in the experiment with Leishmania mexicana [12] it was 33%; in the experiment with Leishmania mexicana [13] it was 69%; in the experiment on Leishmania mexicana [33], 93%.
